ChEMBL document CHEMBL1138529, “Efficacy, pharmacokinetics, and metabolism of tetrahydroquinoline inhibitors of Plasmodium falciparum protein farnesyltransferase” (Antimicrob Agents Chemother, 2007)
pIC50: −log10 of the molar value. Calls of active or inactive are those of the source.

Key:
Mus musculus = test: Toxicity in BALB/c mouse at 50 mg/kg, po; assay type: organism-based; design: dose 50 mg/kg, route oral; details: in vivo
[1] = target: C-X-C chemokine receptor type 2 (Homo sapiens) (UniProt P25025); test: Inhibition of CXCR2 receptor at 10 uM
C-X-C chemokine receptor type 2 (Homo sapiens), sequence (P25025 whole entry): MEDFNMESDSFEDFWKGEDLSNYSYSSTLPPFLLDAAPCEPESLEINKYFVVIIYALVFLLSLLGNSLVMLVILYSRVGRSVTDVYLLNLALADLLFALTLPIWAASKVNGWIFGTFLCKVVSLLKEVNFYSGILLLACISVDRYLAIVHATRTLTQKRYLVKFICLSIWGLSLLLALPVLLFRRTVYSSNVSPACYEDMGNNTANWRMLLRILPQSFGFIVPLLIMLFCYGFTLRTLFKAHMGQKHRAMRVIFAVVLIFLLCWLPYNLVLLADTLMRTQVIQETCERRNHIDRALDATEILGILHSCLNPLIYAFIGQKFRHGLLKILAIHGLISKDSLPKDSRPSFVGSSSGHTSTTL
Summary of the method: (§1)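 Radioligand displacement screen by a contractor across 50 receptors, ion channels and transporters, test compound at 10 μM; decrease in specific ligand binding expressed as percentage, with >50% decrease taken as significant.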

[2] = target: Sodium-dependent dopamine transporter (Homo sapiens) (UniProt Q01959); test: Inhibition of DAT at 10 uM; summary of the method: as §1
Sodium-dependent dopamine transporter (Homo sapiens), sequence (Q01959 whole entry): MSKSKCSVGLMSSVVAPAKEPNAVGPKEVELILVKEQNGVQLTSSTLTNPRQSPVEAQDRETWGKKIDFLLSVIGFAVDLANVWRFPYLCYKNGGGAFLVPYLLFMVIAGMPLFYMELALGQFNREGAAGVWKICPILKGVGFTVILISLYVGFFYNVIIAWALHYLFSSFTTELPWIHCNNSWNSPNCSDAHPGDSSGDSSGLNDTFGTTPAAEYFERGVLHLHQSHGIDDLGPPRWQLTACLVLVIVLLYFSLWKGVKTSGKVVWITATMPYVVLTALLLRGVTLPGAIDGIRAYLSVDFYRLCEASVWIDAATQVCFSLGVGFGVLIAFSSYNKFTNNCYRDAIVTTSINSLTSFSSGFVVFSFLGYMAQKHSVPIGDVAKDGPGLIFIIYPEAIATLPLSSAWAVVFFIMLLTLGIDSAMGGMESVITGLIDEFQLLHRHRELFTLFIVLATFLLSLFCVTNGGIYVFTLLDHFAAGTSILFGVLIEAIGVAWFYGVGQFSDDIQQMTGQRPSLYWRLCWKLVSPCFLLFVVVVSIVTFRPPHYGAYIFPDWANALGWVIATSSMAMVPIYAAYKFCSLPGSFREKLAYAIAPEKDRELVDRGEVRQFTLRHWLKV

[3] = Inhibition of alpha1 adrenergic receptor at 10 uM
Summary of the method: (§2)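 Radioligand displacement screen at a 10 μM test concentration, run by a contract lab across a panel of 50 receptors, pharmacologically active ion channels and transporters. The read-out is the decrease in specific radiolabeled ligand binding, expressed as a percentage. A decrease above 50% was considered significant.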

Rattus norvegicus [4] = test: Toxicity in Plasmodium berghei NK65 infected Sprague-Dawley rat assessed as effect on cholesterol levels at 50 mg/kg, perorally administered every 12 hrs for 3 days; assay type: organism-based; design: dose 50 mg/kg, route oral; details: in vivo, po, in the assay text read “every 8 hrs” for “every 12 hrs”
Summary of the method: (§3)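 Female Sprague-Dawley rats, 10-12 weeks, n = 3 per schedule. Dosed 50 mg/kg by oral gavage every 8 h or every 12 h for 72 h. At the end of dosing, blood was sent to a clinical laboratory for complete blood counts, white cell differentials, electrolytes, glucose, renal function, liver enzymes and cholesterol.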

[5] = Oral bioavailability in Sprague-Dawley rat; assay type: ADME, organism-based; details: in vivo
Summary of the method: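 Female Sprague-Dawley rats, 10-12 weeks, three per group. Oral gavage at 50 mg/kg and jugular-catheter i.v. dose at 2 mg/kg, both in 3% EtOH-7% Tween 80-90% saline. Plasma taken over time, acetonitrile extraction with internal standard, LC/MS. Bioavailability computed as oral AUC/i.v. AUC.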

[6] = target: D(1A) dopamine receptor (Homo sapiens) (UniProt P21728); test: Inhibition of dopamine D1 receptor at 10 uM
D(1A) dopamine receptor (Homo sapiens), sequence (P21728 whole entry): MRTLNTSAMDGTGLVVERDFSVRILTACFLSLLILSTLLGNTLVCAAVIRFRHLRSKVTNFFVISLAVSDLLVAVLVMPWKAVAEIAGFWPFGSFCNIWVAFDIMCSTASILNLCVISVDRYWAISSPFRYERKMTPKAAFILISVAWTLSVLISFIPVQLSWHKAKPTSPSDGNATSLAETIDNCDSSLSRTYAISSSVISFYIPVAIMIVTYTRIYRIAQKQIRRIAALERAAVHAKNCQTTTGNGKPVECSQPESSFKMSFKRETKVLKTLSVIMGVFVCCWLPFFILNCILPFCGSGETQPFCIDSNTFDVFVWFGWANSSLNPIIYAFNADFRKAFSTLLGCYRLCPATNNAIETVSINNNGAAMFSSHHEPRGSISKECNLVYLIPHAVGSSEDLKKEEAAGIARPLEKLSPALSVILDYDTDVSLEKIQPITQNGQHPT
Summary of the method: (§4)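 Radioligand displacement at a contract lab across a panel of 50 receptors, ion channels and transporters, single test concentration 10 μM; loss of specific ligand binding reported as percent, with >50% decrease counted as significant.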

[7] = target: Muscarinic acetylcholine receptor M3 (Homo sapiens) (UniProt P20309); test: Inhibition of muscarinic M3 receptor at 10 uM; summary of the method: as §4
Muscarinic acetylcholine receptor M3 (Homo sapiens), sequence (P20309 whole entry, looked up): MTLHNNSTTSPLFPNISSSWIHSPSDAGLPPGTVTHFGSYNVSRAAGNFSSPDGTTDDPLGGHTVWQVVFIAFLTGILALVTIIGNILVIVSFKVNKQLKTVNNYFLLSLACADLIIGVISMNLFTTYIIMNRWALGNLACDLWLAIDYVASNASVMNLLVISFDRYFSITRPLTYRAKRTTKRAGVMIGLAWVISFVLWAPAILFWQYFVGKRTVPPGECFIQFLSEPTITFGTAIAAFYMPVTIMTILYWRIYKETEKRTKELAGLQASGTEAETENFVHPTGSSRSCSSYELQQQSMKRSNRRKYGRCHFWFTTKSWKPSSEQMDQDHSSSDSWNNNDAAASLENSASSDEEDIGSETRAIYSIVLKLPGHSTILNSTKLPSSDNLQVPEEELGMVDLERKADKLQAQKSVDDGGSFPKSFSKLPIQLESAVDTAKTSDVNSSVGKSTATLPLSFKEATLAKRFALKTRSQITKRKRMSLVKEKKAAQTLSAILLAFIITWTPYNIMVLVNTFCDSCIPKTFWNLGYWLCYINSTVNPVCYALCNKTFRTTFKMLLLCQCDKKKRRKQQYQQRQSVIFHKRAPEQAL

[8] = target: 5-hydroxytryptamine receptor 1A (Homo sapiens) (UniProt P08908); test: Inhibition of 5HT1A receptor at 10 uM; summary of the method: as §1
5-hydroxytryptamine receptor 1A (Homo sapiens), sequence (P08908 whole entry): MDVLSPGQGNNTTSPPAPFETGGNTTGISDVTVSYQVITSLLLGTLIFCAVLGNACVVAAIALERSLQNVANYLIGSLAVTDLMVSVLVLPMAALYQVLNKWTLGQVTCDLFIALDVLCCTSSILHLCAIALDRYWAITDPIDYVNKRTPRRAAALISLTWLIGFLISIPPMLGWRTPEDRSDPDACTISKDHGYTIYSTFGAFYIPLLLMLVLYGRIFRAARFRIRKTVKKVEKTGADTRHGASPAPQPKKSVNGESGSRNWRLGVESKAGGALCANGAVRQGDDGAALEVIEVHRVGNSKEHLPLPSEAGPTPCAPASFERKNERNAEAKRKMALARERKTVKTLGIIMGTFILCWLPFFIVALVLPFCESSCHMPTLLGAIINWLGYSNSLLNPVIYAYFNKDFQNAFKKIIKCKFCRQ

[9] = Inhibition of somatostatin receptor at 10 uM; summary of the method: as §2
[10] = target: Neurotensin receptor type 1 (Homo sapiens) (UniProt P30989); test: Inhibition of NTS1 receptor at 10 uM; summary of the method: as §1
Neurotensin receptor type 1 (Homo sapiens), sequence (P30989 whole entry): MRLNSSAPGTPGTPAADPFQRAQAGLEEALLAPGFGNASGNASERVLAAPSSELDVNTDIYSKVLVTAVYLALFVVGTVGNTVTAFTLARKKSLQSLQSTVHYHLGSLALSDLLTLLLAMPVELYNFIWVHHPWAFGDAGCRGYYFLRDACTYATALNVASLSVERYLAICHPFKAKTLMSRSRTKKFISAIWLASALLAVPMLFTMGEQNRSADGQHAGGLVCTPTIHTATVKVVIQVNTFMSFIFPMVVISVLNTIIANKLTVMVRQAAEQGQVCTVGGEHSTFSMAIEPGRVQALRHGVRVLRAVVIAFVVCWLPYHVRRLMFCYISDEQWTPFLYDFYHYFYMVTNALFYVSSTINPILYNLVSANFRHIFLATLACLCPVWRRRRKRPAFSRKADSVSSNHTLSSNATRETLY

[11] = target: Melanocortin receptor 4 (Homo sapiens) (UniProt P32245); test: Inhibition of MC4 receptor at 10 uM; summary of the method: as §1
Melanocortin receptor 4 (Homo sapiens), sequence (P32245 whole entry): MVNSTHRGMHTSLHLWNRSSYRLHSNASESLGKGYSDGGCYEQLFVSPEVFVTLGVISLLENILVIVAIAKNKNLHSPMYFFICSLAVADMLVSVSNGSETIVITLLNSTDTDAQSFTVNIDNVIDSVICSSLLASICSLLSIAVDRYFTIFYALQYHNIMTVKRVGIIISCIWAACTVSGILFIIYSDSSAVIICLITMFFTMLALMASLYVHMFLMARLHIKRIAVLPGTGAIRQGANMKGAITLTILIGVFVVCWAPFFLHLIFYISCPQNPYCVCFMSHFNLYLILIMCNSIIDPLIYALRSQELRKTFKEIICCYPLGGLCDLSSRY

[12] = target: Muscarinic acetylcholine receptor M2 (Homo sapiens) (UniProt P08172); test: Inhibition of muscarinic M2 receptor at 10 uM; summary of the method: as §4
Muscarinic acetylcholine receptor M2 (Homo sapiens), sequence (P08172 whole entry): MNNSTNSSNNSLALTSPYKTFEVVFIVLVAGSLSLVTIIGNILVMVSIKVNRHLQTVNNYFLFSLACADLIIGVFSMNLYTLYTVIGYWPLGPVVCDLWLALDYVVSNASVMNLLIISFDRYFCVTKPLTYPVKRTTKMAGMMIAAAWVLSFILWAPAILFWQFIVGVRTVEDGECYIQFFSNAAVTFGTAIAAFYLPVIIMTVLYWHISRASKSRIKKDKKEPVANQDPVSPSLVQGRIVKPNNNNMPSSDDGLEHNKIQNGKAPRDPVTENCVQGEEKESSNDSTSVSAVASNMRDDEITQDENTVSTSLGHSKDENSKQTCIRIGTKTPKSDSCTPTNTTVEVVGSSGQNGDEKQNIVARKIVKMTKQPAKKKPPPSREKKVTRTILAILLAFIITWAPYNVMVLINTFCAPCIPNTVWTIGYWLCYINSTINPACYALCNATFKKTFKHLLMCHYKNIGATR

Plasmodium berghei = test: Antiplasmodial activity as reduced parasitaemia against Plasmodium berghei NK65 infected Sprague-Dawley rat at 50 mg/kg every 8 hrs peroral dose for 3 days
Salmonella typhimurium = test: Toxicity against Salmonella enterica serovar Typhimurium TA98; assay type: organism-based, Salmonella enterica subsp. enterica serovar Typhimurium; details: in vivo
Summary of the method: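 Ames fluctuation test in S. Typhimurium TA98 (frameshift) and TA100 (base substitution), with and without rat liver S9. Tested at 5, 10, 50 and 100 μM plus higher concentrations, 48 wells each, in histidine-free liquid medium for 96 h. Growth read spectrophotometrically by pH-indicator color change. Bacterial cytotoxicity assayed in parallel at the same concentrations.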

[13] = Metabolic stability in rat liver microsomes; assay type: ADME, Microsome
Summary of the method: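 Pooled female liver microsomes at 0.5 mg/ml in 0.1 M potassium phosphate pH 7.4, 3 mM MgCl2, 1 mM EDTA, with NADPH regenerating system (1 mM NADP+, 5 mM glucose-6-phosphate, 1 U/ml G6PDH). Preincubated 10 min at 37°C, then compound added to 1 μM final. Time points quenched with 3 volumes acetonitrile plus internal standard; parent quantified by LC/MS; half-life reported.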

Rattus norvegicus [14] = test: Toxicity in Plasmodium berghei NK65 infected Sprague-Dawley rat assessed as effect on cholesterol levels at 50 mg/kg, perorally administered every 8 hrs for 3 days; assay type: organism-based; design: dose 50 mg/kg, route oral; details: in vivo, po; summary of the method: as §3
[15] = target: Type-1 angiotensin II receptor (Homo sapiens) (UniProt P30556); test: Inhibition of angiotensin AT1 receptor at 10 uM; summary of the method: as §4
Type-1 angiotensin II receptor (Homo sapiens), sequence (P30556 whole entry): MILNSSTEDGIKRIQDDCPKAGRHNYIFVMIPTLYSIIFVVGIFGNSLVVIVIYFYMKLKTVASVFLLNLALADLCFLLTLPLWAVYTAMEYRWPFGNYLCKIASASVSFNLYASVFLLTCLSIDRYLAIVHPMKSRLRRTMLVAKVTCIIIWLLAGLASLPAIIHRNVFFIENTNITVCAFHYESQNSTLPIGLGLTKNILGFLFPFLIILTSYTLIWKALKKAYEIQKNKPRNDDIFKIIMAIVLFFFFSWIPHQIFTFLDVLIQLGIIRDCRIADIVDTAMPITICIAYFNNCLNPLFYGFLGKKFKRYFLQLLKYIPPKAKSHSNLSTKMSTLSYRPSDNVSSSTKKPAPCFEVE

[16] = Permeability from apical to basolateral side in human Caco-2 cells; assay type: ADME, cell-based; details: read-out: permeability
[17] = AUC in BALB/c mouse at 50 mg/kg, po; assay type: ADME, organism-based; design: dose 50 mg/kg, route oral; details: plasma
Summary of the method: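 Three female BALB/c mice (lines for mice, 8–10 weeks) or three female Sprague-Dawley rats (10–12 weeks) per group; 50 mg/kg oral gavage in 3% EtOH-7% Tween 80-90% normal saline. Plasma sampled at set times (tail bleed in mice, saphenous vein in rats), extracted with acetonitrile plus internal standard, quantified by LC/MS; AUC as mean of three animals.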

[18] = Elimination half life in Sprague-Dawley rat at 50 mg/kg, po; assay type: ADME, organism-based; design: dose 50 mg/kg, route oral; details: in vivo, read-out: beta t1/2
Summary of the method: (§5)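 50 mg/kg by oral gavage in 3% EtOH-7% Tween 80-90% normal saline to groups of three females (BALB/c mice, 8–10 weeks, tail bleed; Sprague-Dawley rats, 10–12 weeks, saphenous vein). Plasma extracted with acetonitrile/internal standard, LC/MS; means of three animals. Oral elimination half-life depends on absorption rate as well as elimination.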

Rattus norvegicus [19] = test: Toxicity in Plasmodium berghei NK65 infected Sprague-Dawley rat assessed as effect on white blood cell differentials at 50 mg/kg, perorally administered every 12 hrs for 3 days; assay type: organism-based; design: dose 50 mg/kg, route oral; details: in vivo, po; summary of the method: as §3
Rattus norvegicus [20] = test: Toxicity in Sprague-Dawley rat at 50 mg/kg, po; assay type: organism-based; design: dose 50 mg/kg, route oral; details: in vivo
Summary of the method: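 Female Sprague-Dawley rats, 10-12 weeks, three per group. 50 mg/kg oral gavage in 3% EtOH-7% Tween 80-90% normal saline. Saphenous vein plasma sampled over time, and animals observed for adverse reactions.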

[21] = Inhibition of Plasmodium falciparum protein farnesyltransferase by SPA method
Rattus norvegicus [22] = test: Toxicity in Plasmodium berghei NK65 infected Sprague-Dawley rat assessed as effect on renal function at 50 mg/kg, perorally administered every 8 hrs for 3 days; assay type: organism-based; design: dose 50 mg/kg, route oral; details: in vivo, po; summary of the method: as §3
[23] = Inhibition of dopamine GABA receptor at 10 uM; summary of the method: as §2
[24] = target: Adenosine receptor A1 (Homo sapiens) (UniProt P30542); test: Inhibition of adenosine A1 receptor at 10 uM; summary of the method: as §1
Adenosine receptor A1 (Homo sapiens), sequence (P30542 whole entry): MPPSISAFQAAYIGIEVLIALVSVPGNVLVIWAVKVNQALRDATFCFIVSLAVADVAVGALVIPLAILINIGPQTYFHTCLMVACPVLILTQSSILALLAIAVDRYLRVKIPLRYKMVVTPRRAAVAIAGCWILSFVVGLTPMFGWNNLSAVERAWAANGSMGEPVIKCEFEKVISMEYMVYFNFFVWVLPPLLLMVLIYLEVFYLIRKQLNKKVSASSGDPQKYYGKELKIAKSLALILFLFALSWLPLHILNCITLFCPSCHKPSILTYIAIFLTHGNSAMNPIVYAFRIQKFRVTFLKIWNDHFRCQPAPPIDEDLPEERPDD

[25] = Inhibition of L-type calcium channel at verapamil site at 10 uM; summary of the method: as §2
Rattus norvegicus [26] = test: Toxicity in Plasmodium berghei NK65 infected Sprague-Dawley rat assessed as effect on blood counts at 50 mg/kg, perorally administered every 8 hrs for 3 days; assay type: organism-based; design: dose 50 mg/kg, route oral; details: in vivo, po; summary of the method: as §3
[27] = target: Muscarinic acetylcholine receptor M1 (Homo sapiens) (UniProt P11229); test: Inhibition of muscarinic M1 receptor at 10 uM; summary of the method: as §4
Muscarinic acetylcholine receptor M1 (Homo sapiens), sequence (P11229 whole entry): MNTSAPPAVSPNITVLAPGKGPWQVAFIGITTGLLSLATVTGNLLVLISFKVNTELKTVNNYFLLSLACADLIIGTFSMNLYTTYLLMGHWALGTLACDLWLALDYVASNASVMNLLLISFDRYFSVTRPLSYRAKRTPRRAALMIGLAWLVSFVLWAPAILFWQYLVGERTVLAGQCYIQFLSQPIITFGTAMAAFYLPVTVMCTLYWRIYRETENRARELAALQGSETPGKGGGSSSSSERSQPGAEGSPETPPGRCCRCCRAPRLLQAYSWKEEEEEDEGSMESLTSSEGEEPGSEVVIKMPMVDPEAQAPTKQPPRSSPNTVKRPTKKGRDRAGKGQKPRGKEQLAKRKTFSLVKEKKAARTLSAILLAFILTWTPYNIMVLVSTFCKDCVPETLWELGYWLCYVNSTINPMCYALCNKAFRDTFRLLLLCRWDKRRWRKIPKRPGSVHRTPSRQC

[28] = Cmax in BALB/c mouse at 50 mg/kg, po; assay type: ADME, organism-based; design: dose 50 mg/kg, route oral; details: in vivo; summary of the method: as §5
Rattus norvegicus [29] = test: Toxicity in Plasmodium berghei NK65 infected Sprague-Dawley rat assessed as effect on white blood cell differentials at 50 mg/kg, perorally administered every 8 hrs for 3 days; assay type: organism-based; design: dose 50 mg/kg, route oral; details: in vivo, po; summary of the method: as §3

Q: What does the source list for COC(=O)N1CCC(CN(C2Cc3cc(C#N)ccc3N(Cc3cncn3C)C2)S(=O)(=O)c2ccccn2)CC1 (configuration not stated)?
A: Activity (Mus musculus): Non-toxic; inhibition [1]: inactive; inhibition [2]: inactive; inhibition [3]: inactive; Activity (Rattus norvegicus [4]): Non-toxic; bioavailability [5]: 82%; inhibition [6]: inactive; inhibition [7]: inactive; inhibition [8]: inactive; inhibition [9]: inactive; inhibition [10]: inactive; inhibition [11]: inactive; inhibition [12]: 77%; Activity (Plasmodium berghei): Active; Activity (Salmonella typhimurium): Non-toxic; half-life [13]: 14 min; Activity (Rattus norvegicus [14]): Non-toxic; inhibition [15]: inactive; Papp A→B [16]: 1.1 ×10⁻⁶ cm/s; AUC [17]: 3.68 µM·h; half-life [18]: 41 min; Activity (Rattus norvegicus [19]): Non-toxic; Activity (Rattus norvegicus [20]): Non-toxic; pIC50 [21]: 9.24; Activity (Rattus norvegicus [22]): Non-toxic; inhibition [23]: inactive; inhibition [24]: inactive; inhibition [25]: inactive; Activity (Rattus norvegicus [26]): Non-toxic; inhibition [27]: 64%; Cmax [28]: 4.2 µM; Activity (Rattus norvegicus [29]): Non-toxic
